# KCNK9 inh – blocks the human KCNK9 two-pore domain potassium channel; Q9NPC2; HEK293 KCNK9, FluxOR thallium flux fluorescence; stronger effect = lower value; B-score at 10 µM; 1.2% of 310,000 active;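 active = ratio B-score over 3 SD below the library mean, with starting fluorescence within 5 SD of its mean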;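 also: negative B-score means less thallium flux so channel inhibition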
# KCNQ1 block – blocks the human KCNQ1 potassium channel; 1.3% of 310,000 active; P51787; B-score at 10 µM; CHO-K1 KCNQ1, FluxOR thallium flux fluorescence; stronger effect = higher value; AID 2642;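 active = compounds whose thallium flux B-score, printed positive for inhibition, exceeds three library SD while starting fluorescence stays within three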;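 also: channel opened by potassium depolarization with thallium stimulus after 20 min compound exposure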
# hERG protect – hERG (human) protection from proarrhythmic block; Q12809; CHO-hERG, FluxOR thallium flux, dofetilide IC70 present; activation (rescue from dofetilide block), less the hit threshold, % at 10 µM; 0.51% of 310,000 active;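 active = activation above the mean of controls blocked by dofetilide plus 5 SD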;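 also: thallium influx through hERG after potassium depolarization seen as dye fluorescence rise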
# KCNQ1 pot – human KCNQ1 channel potentiation or activation. P51787. CHO-K1 KCNQ1, thallium flux FluxOR fluorescence; stronger effect = higher value. B-score at 10 µM. 0.35% of 310,000 active;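 active = fluorescence ratio B-score, a plate-corrected score, at least three library SD, with initial intensity B-score within 5 SD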
#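 Doses: Single concentration per compound, DMSO matched to controls | Test system: KCNQ1-transfected CHO-K1 cells | Timing: 90 min dye loading and 20 min compound exposure, both at room temperature | Measured by: Kinetic FluxOR thallium fluorescence, 10-s 1-Hz baseline, 110-s post-stimulus read | Medium: Assay buffer with matched DMSO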
# KCNK3 block – human KCNK3 channel inhibition, primary screen; O14649; CHO-KCNK3 thallium flux, FluxOR fluorescence; stronger effect = lower value; B-score at 10 µM; 0.84% of 340,000 active; AID 602410;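 active = B-score under library mean minus 4 SD, starting fluorescence ratio at most library mean plus 5 SD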;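 also: more negative B-score means stronger inhibition of thallium flux through KCNK3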
# PHOSPHO1 block – PHOSPHO1 (human) inhibition. inhibition, % at 13.3 µM. recombinant PHOSPHO1, absorbance phosphatase assay. 1.1% of 290,000 active; in the data active = inhibition above about 60%
# KCNK3 confirm – confirmation of human KCNK3 two-pore domain potassium channel inhibitors | shares compounds with KCNK3 block | CHO-KCNK3 thallium flux, FluxOR fluorescence; 0% buffer, 100% carvedilol maximal block | ratio percent of control, % at 10 µM | 99% of 2,400 active;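 active = ratio percent of control, averaged over triplicates, above buffer control mean plus 5 SD, cut at about 64% in these data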;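 also: ratio is the fluorescence rise from min to max over baseline after thallium stimulus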
# KCNK3 noninduced – activity in cells without induced KCNK3 expression; thallium flux ratio (lower = more inhibition) at 10 µM; non-induced KCNK3 parental cells, FluxOR thallium flux; stronger effect = lower value; shares compounds with KCNK3 block; 40% of 2,400 active;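 active = thallium flux ratio, averaged over three wells, more than 5 SD below the buffer control mean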;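 also: host cells are CHO cells without KCNK3 induction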
# A number is an active result; i = inactive; nt = not tested or not shown. An excerpt weighted towards active compounds, which were near 4% of everything screened.
SMILES,KCNK9 inh,KCNQ1 block,hERG protect,KCNQ1 pot,KCNK3 block,PHOSPHO1 block,KCNK3 confirm,KCNK3 noninduced
COc1ccc(C)cc1Nc1n[n+](-c2ccccc2)c(-c2c(OC)ccc3ccccc23)s1,nt,nt,nt,nt,i,nt,nt,nt
Cc1cccc2c(=O)c(Br)c(C)n(Cc3ccccc3)c12,-7.8,i,i,i,-8.9,i,105,i
CCOC(=O)/C(C#N)=C/C=C1\C=Cc2ccccc2N1CC,i,i,i,i,i,i,nt,nt
O=C(Cc1ccccc1)Nc1cccc(-c2nc3ncccc3o2)c1,i,i,i,i,-10,i,64,i
CN1CCN(C2Cc3cc(F)ccc3Sc3ccc(Cl)cc32)CC1 (configuration not stated),i,i,i,i,-10,nt,114,i
COC(=O)C1=C(C)N=C2SC(C)C(=O)N2C1/C=C/c1ccccc1OC (configuration not stated),i,i,i,i,i,i,nt,nt
Cc1ccc(Nc2nc(N)nc(CSc3nccn3C)n2)c(C)c1,i,i,i,i,i,i,nt,nt
CC(C)C(=O)NC(NCC1CCCO1)C(Cl)(Cl)Cl (configuration not stated),i,i,i,i,i,i,nt,nt
CCN(CC)c1ccc(S(=O)(=O)N(CC)CC)cc1NC(=O)C1CCCC1,i,i,i,i,-9.41,i,96.7,i
COc1ccc(OC)c(NC(=O)c2c(NC(=O)CNCc3ccco3)sc3c2CCC3)c1,i,i,i,i,i,i,nt,nt
CCN(CC)S(=O)(=O)c1ccc(C)c(NC(=S)N2CCN(C/C=C/c3ccccc3)CC2)c1,i,i,i,i,-11,i,101,i
C=CCc1ccc(OCC(O)CN2CCc3ccccc3C2)c(OC)c1 (configuration not stated),i,i,i,i,-9,i,103,0.14
CCOC(=O)CC(=O)CSc1ncnc2c1nnn2-c1ccccc1,i,i,i,i,i,i,nt,nt
O=C(Nc1cc(F)ccc1F)N1CCN(c2ccnc3cc(Cl)ccc23)CC1,i,i,i,i,i,i,nt,nt
COc1ccc(Cl)cc1NC(=O)C(C)N1CCN(c2ccccn2)CC1 (configuration not stated),i,i,i,i,i,i,nt,nt
COc1cc(NC(=O)c2ccccc2Cl)c2ncccc2c1,i,i,i,i,-9.12,i,119.3,0.151
O=C1OC(c2cccs2)=N/C1=C\c1ccc(-c2ccccc2Cl)o1,-7.9,i,i,i,i,i,141,0.11
COc1ccccc1OCC(=O)N/N=C/c1c(O)ccc2ccccc12,-8.6,i,i,i,-10,i,132,i
Cc1noc(C)c1CSCC(=O)Nc1nc2ccccc2s1,i,i,i,i,i,i,nt,nt
C[C@H]1CN([C@@H](C)CO)C(=O)c2cc(NS(=O)(=O)c3ccc(Cl)cc3)ccc2O[C@@H]1CN(C)CC1CCCCC1,nt,nt,nt,nt,-13,nt,93,i
CC(=O)c1cc(Cl)ccc1OCc1cccc(S(=O)(=O)N2CCOCC2)c1,i,i,i,i,i,nt,nt,nt
Cc1ccc(C)c(NC(=S)NCc2ccc3[nH]c4c(c3c2)CCCC4)c1,i,i,i,i,-13,i,120,0.14
Fc1ccccc1/C=C1\CCCC2=C1NC(=S)NC2c1ccccc1F (configuration not stated),i,i,i,i,-9,i,101,i
COc1cccc(C(=O)COc2cccc(NC(=O)c3ccco3)c2)c1,-7.3,i,i,i,-10,i,120,0.14
Cc1cccc(C)c1OCCNC(=O)c1ccc2ccccc2n1,i,i,i,i,i,i,nt,nt
COc1cc2nc(Nc3ccc(C)c(C)c3)nc(N)c2cc1OC,i,i,i,i,-9.3,i,114,i
Cc1ccc2c(C)c(C(=O)N3CCN(c4ncccn4)CC3)oc2c1C,-6.7,i,i,i,-9.1,nt,69,i
COc1ccc(F)cc1CN1CCN(C(=O)CCC(=O)Nc2nnc(CC(C)C)s2)CC1,i,i,i,i,i,i,nt,nt
